Where “and” joins values, the source holds several entries; their conditions need not be identical. Identical values can stand only once. Like-named read-outs stand apart in the source and are kept apart here.
Legend:
A549 cells [1] = experiment: SRB cytotoxicity assay, 2D monolayer; assay type: cell-based, human; conditions: read-out: EC50 A549
In short: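 Cells were seeded in 96-well plates (A549 5000, A375 7000, MCF7 8000, MRC5 6000 cells/well) in OptiMEM with 2.4% FCS, then held 24 h at 37 °C, 7.0% CO2. Six concentrations were added in triplicate for 72 h. Plates were fixed with cold 10% TCA (4 °C, ≥4 h), stained with 0.6% SRB (30 min) and solubilized in 10 mM Tris; absorbance read at 510 nm. EC50 was taken versus untreated wells; three independent experiments, 95% CI.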

[2] = biological target: Kv11.1 (hERG) potassium channel (Homo sapiens, UniProt Q12809); experiment: [3H]dofetilide displacement assay on HEK293 Kv11.1 cell membranes; assay type: binding; conditions: tested concentration 10 μM
Sequence of Kv11.1 (hERG) potassium channel (Q12809 whole entry): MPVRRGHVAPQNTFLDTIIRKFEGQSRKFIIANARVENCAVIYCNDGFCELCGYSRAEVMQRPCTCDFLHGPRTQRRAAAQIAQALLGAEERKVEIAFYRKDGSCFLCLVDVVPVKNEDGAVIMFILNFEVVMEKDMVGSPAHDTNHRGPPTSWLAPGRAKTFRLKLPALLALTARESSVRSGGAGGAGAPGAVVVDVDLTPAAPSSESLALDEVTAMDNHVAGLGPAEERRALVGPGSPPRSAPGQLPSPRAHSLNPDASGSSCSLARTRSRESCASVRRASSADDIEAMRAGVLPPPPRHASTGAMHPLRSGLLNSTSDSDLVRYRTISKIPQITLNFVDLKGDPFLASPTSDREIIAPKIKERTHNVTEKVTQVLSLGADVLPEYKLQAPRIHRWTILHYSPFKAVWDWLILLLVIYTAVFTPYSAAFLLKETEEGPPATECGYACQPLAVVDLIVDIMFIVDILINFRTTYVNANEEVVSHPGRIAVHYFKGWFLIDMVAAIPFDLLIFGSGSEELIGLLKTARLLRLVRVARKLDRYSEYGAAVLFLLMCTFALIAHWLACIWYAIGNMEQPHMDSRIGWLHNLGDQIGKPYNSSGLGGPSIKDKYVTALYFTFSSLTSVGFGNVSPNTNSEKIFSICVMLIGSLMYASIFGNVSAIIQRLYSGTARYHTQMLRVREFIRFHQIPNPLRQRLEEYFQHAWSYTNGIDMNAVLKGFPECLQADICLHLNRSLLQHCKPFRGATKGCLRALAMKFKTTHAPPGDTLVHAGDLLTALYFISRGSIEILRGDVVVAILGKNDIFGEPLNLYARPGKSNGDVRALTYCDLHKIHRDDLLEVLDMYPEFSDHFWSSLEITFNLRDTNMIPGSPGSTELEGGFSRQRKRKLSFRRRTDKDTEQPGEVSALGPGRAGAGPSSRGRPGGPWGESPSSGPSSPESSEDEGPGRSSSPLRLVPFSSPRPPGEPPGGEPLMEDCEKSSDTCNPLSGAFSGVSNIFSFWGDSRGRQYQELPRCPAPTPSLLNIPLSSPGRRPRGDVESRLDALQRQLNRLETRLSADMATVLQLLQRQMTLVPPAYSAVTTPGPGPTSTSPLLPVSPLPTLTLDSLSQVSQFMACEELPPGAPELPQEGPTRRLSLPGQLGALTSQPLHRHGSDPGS
In short: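 HEK293 Kv11.1 membranes (30 μg protein) were loaded with 2 nM [3H]dofetilide at 15 °C for 90 min. Dissociation was started with 10 μM unlabeled dofetilide, without or with 10 μM test compound, for 10 min. Samples were filtered through GF/B, washed twice with ice-cold buffer and counted by scintillation. Binding (%) = 100% − [3H]dofetilide binding remaining.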

A549 cells [3] = experiment: Mitochondrial membrane potential, TRME staining, flow cytometry; assay type: cell-based, human; conditions: 20 μM, 24 h (CCCP 20 μM, 1 h), FACS
In short: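 A549 cells were seeded at 1 × 10^5 per well, grown 24 h under normoxia, then exposed to compound for 24 h. After a PBS wash, cells were stained with TRME at 150 nM for 30 min; the positive control got CCCP before staining. Harvested cells were analysed by flow cytometry, excitation 488 and emission 575.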

Row | Compound | EC50 (A549 cells [1]; 2D monolayer, hypoxic (1% O2)) [µM] | EC50 (A549 cells [1]; Homo sapiens, A549, 72 h) [µM] | Kv11.1 binding (100% - [3H]dofetilide binding remaining) [2] | [3H]dofetilide binding remaining [2] [%] | Influence on mitochondrial membrane potential (A549 cells [3])
1 | N.N.[Cl][Pt][Cl] [cisplatin, reference compound] | 24 |  |  |  | 
2 | c1cc(Nc2ccc3ccccc3n2)nc(-c2cccc(Nc3ccc4ccccc4n3)n2)c1 [H2biqbpy2, N6,N6′-di(quinolin-2-yl)-[2,2′-bipyridine]-6,6′-diamine] |  | 12 | 84% and 84 ± 4% | 16 ± 4 | 
3 | N#CC(C#N)=NNc1cccc(Cl)c1 [CCCP, carbonyl cyanide m-chlorophenyl hydrazone, reference compound] |  |  |  |  | dramatically reduced percentage of intact mitochondrial membranes
4 | c1cc(Nc2cc3ccccc3cn2)nc(-c2cccc(Nc3cc4ccccc4cn3)n2)c1 [H2biqbpy1, N6,N6′-di(isoquinolin-3-yl)-[2,2′-bipyridine]-6,6′-diamine] |  | > 200 | 36% and 36 ± 4% | 64 ± 4 | 
